Source: ChEMBL document CHEMBL5058577, “EUbOPEN Chemogenomics Library 2 (Multiplex)” (2022)

System: U2OS
Assay: Multiplex assay against U2OS
Format: toxicity, cell-based
Conditions: human
Method in brief: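 Cells were classed with CellPathfinder machine-learning gating, first as Hoechst high-intensity objects or normal cells, then (normal cells) as healthy, pyknosed or fragmented nuclei, and finally (pyknosed cells) as mitotic or apoptotic. Staining of live cells at seeding used Hoechst33342, BioTracker Green Microtubule Cytoskeleton Dye, MitoTracker Red and Annexin V Alexa Fluor 680, with imaging on a CQ1 microscope at 37°C and 5% CO2 after compound addition. Tubulin, mitochondrial-mass and membrane-permeability phenotypes are per cents of healthy-nucleus cells.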

[1] = 12 h, 1 µM, compound concentration 1 uM, replicate 1
[2] = 12 h, 1 µM, compound concentration 1 uM, replicate 2
[3] = 12 h, 10 µM, compound concentration 10 uM, replicate 1
[4] = 12 h, 10 µM, compound concentration 10 uM, replicate 2
[5] = 24 h, 1 µM, compound concentration 1 uM, replicate 1
[6] = 24 h, 1 µM, compound concentration 1 uM, replicate 2
[7] = 24 h, 10 µM, compound concentration 10 uM, replicate 1
[8] = 24 h, 10 µM, compound concentration 10 uM, replicate 2
[9] = 48 h, 1 µM, compound concentration 1 uM, replicate 1
[10] = 48 h, 1 µM, compound concentration 1 uM, replicate 2
[11] = 48 h, 10 µM, compound concentration 10 uM, replicate 1
[12] = 48 h, 10 µM, compound concentration 10 uM, replicate 2

With CC(C)c1noc(N2CCC(COc3ccc(-c4ccc(S(C)(=O)=O)cc4)nc3)CC2)n1 [GSK-1292263] the “Population Apoptotic (%)” value [1] was 72%, the “Population Fragmented Nuclei (%)” value [1] was 27% and the “Population Healthy Nuclei (%)” value [1] was 62%. The “Population Hoechst High Intensity Objects (%)” value [1] was 2%, the “Population Membrane Permeable-Phenotype (%)” value [1] was 3% and the “Population Mitochondria Different-Phenotype (%)” value [1] was 2%. The “Population Mitotic Cells (%)” value [1] was 27%, the “Population Normal (%)” value [1] was 97% and the “Population Pyknosed Nuclei (%)” value [1] was 10%. The “Population Tubulin-Different-Phenotype (%)” value [1] was 0%, the “Total Cell Count” value [1] was 177 and the “Population Apoptotic (%)” value [2] was 100%. For the same molecule, the “Population Fragmented Nuclei (%)” value [2] was 16%, the “Population Healthy Nuclei (%)” value [2] was 77% and the “Population Hoechst High Intensity Objects (%)” value [2] was 1%. For the same molecule, the “Population Membrane Permeable-Phenotype (%)” value [2] was 4%, the “Population Mitochondria Different-Phenotype (%)” value [2] was 0% and the “Population Mitotic Cells (%)” value [2] was 0%. The “Population Normal (%)” value [2] was 98%, the “Population Pyknosed Nuclei (%)” value [2] was 5% and the “Population Tubulin-Different-Phenotype (%)” value [2] was 2%. The “Total Cell Count” value [2] was 114, the “Population Apoptotic (%)” value [3] was 90% and the “Population Fragmented Nuclei (%)” value [3] was 31%. For the same molecule, the “Population Healthy Nuclei (%)” value [3] was 60%, the “Population Hoechst High Intensity Objects (%)” value [3] was 2% and the “Population Membrane Permeable-Phenotype (%)” value [3] was 10%. For the same molecule, the “Population Mitochondria Different-Phenotype (%)” value [3] was 6%, the “Population Mitotic Cells (%)” value [3] was 10% and the “Population Normal (%)” value [3] was 97%. For the same molecule, the “Population Pyknosed Nuclei (%)” value [3] was 7%, the “Population Tubulin-Different-Phenotype (%)” value [3] was 6% and the “Total Cell Count” value [3] was 262. The “Population Apoptotic (%)” value [4] was 100%, the “Population Fragmented Nuclei (%)” value [4] was 20% and the “Population Healthy Nuclei (%)” value [4] was 73%. For the same molecule, the “Population Hoechst High Intensity Objects (%)” value [4] was 0%, the “Population Mitochondria Different-Phenotype (%)” value [4] was 8% and the “Population Mitotic Cells (%)” value [4] was 0%. The “Population Normal (%)” value [4] was 100%, the “Population Pyknosed Nuclei (%)” value [4] was 5% and the “Total Cell Count” value [4] was 134. The “Population Apoptotic (%)” value [5] was 63%, the “Population Fragmented Nuclei (%)” value [5] was 32% and the “Population Healthy Nuclei (%)” value [5] was 57%. The “Population Hoechst High Intensity Objects (%)” value [5] was 1%, the “Population Membrane Permeable-Phenotype (%)” value [5] was 5% and the “Population Mitochondria Different-Phenotype (%)” value [5] was 2%. For the same molecule, the “Population Mitotic Cells (%)” value [5] was 36%, the “Population Normal (%)” value [5] was 98% and the “Population Pyknosed Nuclei (%)” value [5] was 9%. For the same molecule, the “Population Tubulin-Different-Phenotype (%)” value [5] was 3%, the “Total Cell Count” value [5] was 236 and the “Population Apoptotic (%)” value [6] was 66%. The “Population Fragmented Nuclei (%)” value [6] was 15%, the “Population Healthy Nuclei (%)” value [6] was 77% and the “Population Hoechst High Intensity Objects (%)” value [6] was 0%. For the same molecule, the “Population Membrane Permeable-Phenotype (%)” value [6] was 2%, the “Population Mitotic Cells (%)” value [6] was 33% and the “Population Normal (%)” value [6] was 99%. The “Population Pyknosed Nuclei (%)” value [6] was 6%, the “Population Tubulin-Different-Phenotype (%)” value [6] was 1% and the “Total Cell Count” value [6] was 145. For the same molecule, the “Population Apoptotic (%)” value [7] was 92%, the “Population Fragmented Nuclei (%)” value [7] was 25% and the “Population Healthy Nuclei (%)” value [7] was 65%. For the same molecule, the “Population Hoechst High Intensity Objects (%)” value [7] was 0%, the “Population Membrane Permeable-Phenotype (%)” value [7] was 10% and the “Population Mitochondria Different-Phenotype (%)” value [7] was 3%. The “Population Mitotic Cells (%)” value [7] was 7%, the “Population Normal (%)” value [7] was 99% and the “Population Pyknosed Nuclei (%)” value [7] was 9%. The “Population Tubulin-Different-Phenotype (%)” value [7] was 3%, the “Total Cell Count” value [7] was 284 and the “Population Apoptotic (%)” value [8] was 66%. For the same molecule, the “Population Fragmented Nuclei (%)” value [8] was 15%, the “Population Healthy Nuclei (%)” value [8] was 75% and the “Population Hoechst High Intensity Objects (%)” value [8] was 2%. For the same molecule, the “Population Membrane Permeable-Phenotype (%)” value [8] was 6%, the “Population Mitochondria Different-Phenotype (%)” value [8] was 5% and the “Population Mitotic Cells (%)” value [8] was 33%. For the same molecule, the “Population Normal (%)” value [8] was 97%, the “Population Pyknosed Nuclei (%)” value [8] was 8% and the “Population Tubulin-Different-Phenotype (%)” value [8] was 2%. For the same molecule, the “Total Cell Count” value [8] was 143, the “Population Apoptotic (%)” value [9] was 77% and the “Population Fragmented Nuclei (%)” value [9] was 23%. The “Population Healthy Nuclei (%)” value [9] was 69%, the “Population Hoechst High Intensity Objects (%)” value [9] was 2% and the “Population Membrane Permeable-Phenotype (%)” value [9] was 3%. For the same molecule, the “Population Mitochondria Different-Phenotype (%)” value [9] was 3%, the “Population Mitotic Cells (%)” value [9] was 22% and the “Population Normal (%)” value [9] was 97%. For the same molecule, the “Population Pyknosed Nuclei (%)” value [9] was 6%, the “Population Tubulin-Different-Phenotype (%)” value [9] was 2% and the “Total Cell Count” value [9] was 339. For the same molecule, the “Population Apoptotic (%)” value [10] was 90%, the “Population Fragmented Nuclei (%)” value [10] was 15% and the “Population Healthy Nuclei (%)” value [10] was 74%. For the same molecule, the “Population Hoechst High Intensity Objects (%)” value [10] was 1%, the “Population Membrane Permeable-Phenotype (%)” value [10] was 6% and the “Population Mitochondria Different-Phenotype (%)” value [10] was 2%. The “Population Mitotic Cells (%)” value [10] was 10%, the “Population Normal (%)” value [10] was 98% and the “Population Pyknosed Nuclei (%)” value [10] was 10%. The “Population Tubulin-Different-Phenotype (%)” value [10] was 1%, the “Total Cell Count” value [10] was 201 and the “Population Apoptotic (%)” value [11] was 87%. The “Population Fragmented Nuclei (%)” value [11] was 22%, the “Population Healthy Nuclei (%)” value [11] was 68% and the “Population Hoechst High Intensity Objects (%)” value [11] was 4%. The “Population Membrane Permeable-Phenotype (%)” value [11] was 6%, the “Population Mitochondria Different-Phenotype (%)” value [11] was 2% and the “Population Mitotic Cells (%)” value [11] was 12%. For the same molecule, the “Population Normal (%)” value [11] was 95%, the “Population Pyknosed Nuclei (%)” value [11] was 9% and the “Population Tubulin-Different-Phenotype (%)” value [11] was 2%. The “Total Cell Count” value [11] was 354, the “Population Apoptotic (%)” value [12] was 83% and the “Population Fragmented Nuclei (%)” value [12] was 12%. For the same molecule, the “Population Healthy Nuclei (%)” value [12] was 77%, the “Population Hoechst High Intensity Objects (%)” value [12] was 1% and the “Population Membrane Permeable-Phenotype (%)” value [12] was 5%. For the same molecule, the “Population Mitochondria Different-Phenotype (%)” value [12] was 4%, the “Population Mitotic Cells (%)” value [12] was 16% and the “Population Normal (%)” value [12] was 98%. For the same molecule, the “Population Tubulin-Different-Phenotype (%)” value [12] was 4% and the “Total Cell Count” value [12] was 189.
